Results reported in ChEMBL document CHEMBL1212759, “Antifungal activity of colistin against mucorales species in vitro and in a murine model of Rhizopus oryzae pulmonary infection” (Antimicrob Agents Chemother, 2010).
Calls of active or inactive are those of the source. The calls are words filed in the database; no cut-off is given here.

Tests used:
Assay type in all cases: functional, organism-based
Rhizopus arrhizus [1] = assay: Antimicrobial activity against Rhizopus oryzae infected in BALB/c mouse pulmonary mucormycosis model assessed as effect on fungus-induced mortality rate at 80 mg/kg/day, ip after 10 days
How it was run: (§1)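 Female BALB/c mice (18–22 g) were immunosuppressed with cyclophosphamide 75 mg/kg i.p. and cortisone acetate 300 mg/kg s.c., then infected intranasally with ~3,500 R. oryzae spores. Colistimethate 40 mg/kg i.p. was given every 12 h for 5 days, starting 3 h post-infection; controls got saline. Groups of 10, run three times. Mortality was followed twice daily for 10 days; lung fungal burden by qPCR of rRNA gene, duplicate.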

Rhizopus arrhizus [2] = assay: Antimicrobial activity against Rhizopus oryzae infected in BALB/c mouse pulmonary mucormycosis model assessed as increase in survival rate at 5 mg/kg/day, itn after 10 days
How it was run: (§2)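 Female BALB/c mice were immunosuppressed with cyclophosphamide and cortisone acetate and infected intranasally with ~3,500 R. oryzae spores. As prophylaxis, intranasal colistimethate 2.5 mg/kg was given every 12 h for 5 days, starting 1 day before infection; on infection day it was given 3 h after spores. Groups of 10, run three times. Survival was followed over 10 days; lung burden by rRNA-gene qPCR.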

Rhizopus arrhizus [3] = assay: Antifungal activity against Rhizopus oryzae infected in BALB/c mouse pulmonary mucormycosis model assessed as decrease in fungal burden at 80 mg/kg/day, ip by RT-qPCR analysis; how it was run: as §1
Rhizopus arrhizus [4] = assay: Antifungal activity against Rhizopus oryzae infected in BALB/c mouse pulmonary mucormycosis model assessed as decrease in fungal burden at 5 mg/kg/day, itn by RT-qPCR analysis; how it was run: as §2
Rhizopus arrhizus [5] = assay: Fungicidal activity against Rhizopus oryzae 5799 at 2 ug/ml after 6 hrs by DiBAC staining
How it was run: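 Spores were grown to mycelia in RPMI 1640 plus 0.15% Junlon, shaken 18 h at 37°C. Mycelia were pelleted and exposed 6 h at 37°C with shaking to colistin (two levels), amphotericin B 2 μg/ml, or drug-free medium. They were washed in MOPS pH 7, stained with DiBAC 2 μg/ml for 1 h in the dark at ambient temperature, and imaged by fluorescence microscopy with an FITC filter.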

Row | Molecule | Activity (Rhizopus arrhizus [1]) | survival (Rhizopus arrhizus [2]) [%] | inhibition (Rhizopus arrhizus [3]) | inhibition (Rhizopus arrhizus [4]) | Activity (Rhizopus arrhizus [5])
1 | COLISTIMETHATE | inactive | 61 | inactive | Active | 
2 | C[C@@H]1[C@H](O)[C@@H](C)/C=C/C=C/C=C/C=C/C=C/C=C/C=C/[C@H](O[C@@H]2O[C@H](C)[C@@H](O)[C@H](N)[C@@H]2O)C[C@@H]2O[C@](O)(C[C@@H](O)C[C@@H](O)[C@H](O)CC[C@@H](O)C[C@@H](O)CC(=O)O[C@H]1C)C[C@H](O)[C@H]2C(=O)O |  |  |  |  | Active
